# Active and inactive are the calls of the source. The rule behind the calls is not given here.
# How the values were obtained:
# [1] = Cytotoxicity against human LCLC-103H cells after 96 hrs by microtiter assay; type: functional, cell-based
# Procedure, shortened: (§1)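 DSMZ cell lines in RPMI 1640 with 10% FCS. DMF stocks diluted 1000-fold into medium. Continuous exposure 96 h at 37 °C, 5% CO2. Adherent cells stained with crystal violet. IC50 (50% growth inhibition vs untreated control) obtained by least-squares fitting of dose–response curves, averaging 2–5 independent determinations.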
# [2] = system: Staphylococcus epidermidis; test: Antibacterial activity against Staphylococcus epidermis NCTC 14990 after 24 hrs; type: functional, organism-based; details: NCTC 14990, 24 h
# Procedure, shortened: (§2)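 Overnight culture diluted in Mueller–Hinton broth to 10^5 CFU/ml. Compounds dissolved in DMSO and diluted twofold in broth over 0.24–62.5 […]. Tubes inoculated and incubated 24 h at 37 °C. MIC taken as the lowest concentration with no visible growth. Clear tubes were subcultured onto Mueller–Hinton agar, and MBC was taken as the minimal concentration killing the organisms after 24 h.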
# HL-60 [3] = test: Cell cycle arrest in human HL60 cells assessed as accumulation at G2/M phase at 0.3 uM after 72 hrs by FACS relative to untreated control; type: functional, cell-based
# Procedure, shortened: (§3)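 Unsynchronized HL-60 cells treated 24 or 72 h across 0.03–1 µM. Cells fixed in 70% ice-cold ethanol and DNA stained with propidium iodide. Fractions in G0/G1, S and G2/M quantified by flow cytometry and compared with untreated control.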
# A-427 = test: Cytotoxicity against human A427 cells after 96 hrs by microtiter assay; type: functional, cell-based; details: A-427, 96 h; procedure, shortened: as §1
# 5637 = test: Cytotoxicity against human 5637 cells after 96 hrs by microtiter assay; type: functional, cell-based; details: Homo sapiens, 5637, 96 h; procedure, shortened: as §1
# [4] = Cytotoxicity against human KYSE70 cells after 96 hrs by microtiter assay; type: functional, cell-based; details: KYSE-70, 96 h; procedure, shortened: as §1
# HL-60 [5] = test: Cell cycle arrest in human HL60 cells assessed as accumulation at G2/M phase at 0.15 uM after 72 hrs by FACS relative to untreated control; type: functional, cell-based; procedure, shortened: as §3
# RT-4 = test: Cytotoxicity against human RT4 cells after 96 hrs by microtiter assay; type: functional, cell-based; details: RT-4, 96 h; procedure, shortened: as §1
# [6] = Cytotoxicity against human KYSE520 cells after 96 hrs by microtiter assay; type: functional, cell-based; details: KYSE-520, 96 h; procedure, shortened: as §1
# Enterococcus hirae = test: Antibacterial activity against Enterococcus hirae NCTC 10541 after 24 hrs; type: functional, organism-based; details: NCTC 10541, 24 h; procedure, shortened: as §2
# MCF7 = test: Cytotoxicity against human MCF7 cells after 96 hrs by microtiter assay; type: functional, cell-based; details: MCF7, 96 h; procedure, shortened: as §1
# RT-112 = test: Cytotoxicity against human RT112 cells after 96 hrs by microtiter assay; type: functional, cell-based; details: RT-112, 96 h; procedure, shortened: as §1
# HL-60 [7] = test: Cell cycle arrest in human HL60 cells assessed as accumulation at G0/G1 and G2/M phases at 0.15 uM after 72 hrs by FACS relative to untreated control
# DAN-G = test: Cytotoxicity against human DAN-G cells after 96 hrs by microtiter assay; type: functional, cell-based; procedure, shortened: as §1
# SISO = test: Cytotoxicity against human SISO cells after 96 hrs by microtiter assay; type: functional, cell-based; procedure, shortened: as §1
# YAPC = test: Cytotoxicity against human YAPC cells after 96 hrs by microtiter assay; type: functional, cell-based; procedure, shortened: as §1
# HL-60 [8] = test: Cell cycle arrest in human HL60 cells assessed as accumulation at G0/G1 and G2/M phases at 0.3 uM after 72 hrs by FACS relative to untreated control
# Staphylococcus aureus = test: Antibacterial activity against Staphylococcus aureus NCTC 4163 after 24 hrs; type: functional, organism-based; details: NCTC 4163, 24 h; procedure, shortened: as §2
# KYSE-510 = test: Cytotoxicity against human KYSE510 cells after 96 hrs by microtiter assay; type: functional, cell-based; details: KYSE-510, 96 h; procedure, shortened: as §1
# HL-60 [9] = test: Cell cycle arrest in human HL60 cells assessed as accumulation at G0/G1 phase at 0.3 uM after 72 hrs by FACS relative to untreated control; type: functional, cell-based; procedure, shortened: as §3
# HL-60 [10] = test: Cell cycle arrest in human HL60 cells assessed as accumulation at G0/G1 phase at 0.15 uM after 72 hrs by FACS relative to untreated control; type: functional, cell-based; procedure, shortened: as §3
smiles,measurement,setting,value
N#C/C(=C\c1ccc([N+](=O)[O-])s1)c1nc2ccccc2[nH]1,IC50,[1],210 nM
same,MIC,[2],3.2 µM
same,Activity,HL-60 [3],Active
same,IC50,A-427,150 nM
same,IC50,5637,190 nM
same,IC50,[4],190 nM
same,Activity,HL-60 [5],Active
same,IC50,RT-4,530 nM
same,IC50,[6],130 nM
same,MIC,Enterococcus hirae,> 210 µM
same,IC50,MCF7,260 nM
same,IC50,RT-112,440 nM
same,Activity,HL-60 [7],Active
same,IC50,DAN-G,600 nM
same,IC50,SISO,480 nM
same,IC50,YAPC,210 nM
same,Activity,HL-60 [8],Active
same,MIC,Staphylococcus aureus,6.4 µM
same,IC50,KYSE-510,400 nM
same,Activity,HL-60 [9],Active
same,Activity,HL-60 [10],Active
